Converted amounts (≈) assume the structure as drawn.
Legend:
Assay type in all cases: functional
[1] = system: Rhizopus; assay: Antimicrobial activity against Rhizopus sp. after 3 to 4 days by serial plate dilution method
How it was run: (§1)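 Fungal MIC by serial plate dilution. Sabouraud agar (peptone, D-glucose, agar; pH 5.7) plates seeded with saline spore suspension, dried 1 h at 37 °C. Wells punched and filled with compound in DMSO; DMSO-only control. Triplicate plates held 3–4 days at 37 °C; inhibition zone diameter measured. Amphotericin B positive control. Tested range […] per mL.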

[2] = system: Aspergillus flavus; assay: Antimicrobial activity against Aspergillus flavus after 3 to 4 days by serial plate dilution method; how it was run: as §1
[3] = system: Mycolicibacterium fortuitum; assay: Antimicrobial activity against Mycobacterium fortuitum ATCC 19542 after 7 days by resazurin assay; settings: ATCC 19542, 168 h
[4] = system: Klebsiella pneumoniae; assay: Ratio of ciprofloxacin MIC to compound MIC for Klebsiella pneumoniae ATCC 13883
[5] = system: Staphylococcus aureus; assay: Antimicrobial activity against Staphylococcus aureus ATCC 25923 after 16 to 18 hrs by […]
[6] = system: Candida albicans; assay: Antimicrobial activity against Candida albicans after 3 to 4 days by serial plate dilution method; how it was run: as §1
[7] = system: Staphylococcus aureus; assay: Ratio of ciprofloxacin MIC to compound MIC for Staphylococcus aureus ATCC 25923
[8] = system: Mycobacterium tuberculosis; assay: Antimicrobial activity against Mycobacterium tuberculosis H37Rv ATCC 27294 at 1 to 100 ug/ml after 7 days by resazurin assay
How it was run: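 Preliminary screen at three concentrations (1, 10 and 100) by resazurin microtitre assay. Cultures were grown in Middlebrook 7H9 with 10% OADC, and compounds came from 2 mg/mL DMF stocks with DMF controls. Plates were incubated 7 days at 37 °C, and resazurin colour was read after 1 h. Inhibition was scored as no blue-to-pink change.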

[9] = system: Mycobacterium tuberculosis; assay: Antimicrobial activity against Mycobacterium tuberculosis H37Rv ATCC 27294 after 7 days by resazurin assay; settings: H37Rv ATCC 27294, 168 h
How it was run: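 Resazurin microtitre assay. Cultures were grown in Middlebrook 7H9 with 10% OADC and added to fresh medium in 96-well plates. Test compounds came from 2 mg/mL DMF stocks, with DMF-only controls. Plates were incubated 7 days at 37 °C, then resazurin was added and read after 1 h at 37 °C. MIC was the lowest concentration preventing the blue-to-pink change.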

[10] = system: Escherichia coli; assay: Antimicrobial activity against Escherichia coli ATCC 25922 after 16 to 18 hrs by […]
[11] = system: Klebsiella pneumoniae; assay: Antimicrobial activity against Klebsiella pneumoniae ATCC 13883 after 16 to 18 hrs by serial plate dilution method
How it was run: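 Bacterial MIC by serial dilution in Mueller-Hinton broth adjusted to pH 5.0 with phosphate buffer. Tubes inoculated with standardized bacterial suspension, incubated 16–18 h at 37 °C. MIC read as lowest concentration with no visible growth. Range […] per mL. DMSO as negative control, ciprofloxacin as positive control.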

[12] = system: Mycolicibacterium smegmatis; assay: Antimicrobial activity against Mycobacterium smegmatis (MC2) ATCC 19420 after 7 days by resazurin assay; settings: (MC2) ATCC 19420, 168 h

SMILES: COc1cc(NS(=O)(=O)Cc2cccc(C(F)(F)F)c2)ccc1-n1cnc(Cl)c1
- MIC [1]: 128 µg/mL (≈ 287 µM)
- MIC [2]: 32 µg/mL (≈ 71.8 µM)
- MIC [3]: 10 µg/mL (≈ 22.4 µM)
- Ratio [4]: 2
- MIC [5]: 4 µg/mL (≈ 8.97 µM)
- MIC [6]: 64 µg/mL (≈ 144 µM)
- Ratio [7]: 1
- inhibition (INH) [8]: 90%
- MIC [9]: 1.25 µg/mL (≈ 2.8 µM)
- MIC [10]: 64 µg/mL (≈ 144 µM)
- MIC [11]: 4 µg/mL (≈ 8.97 µM)

SMILES: COc1cc(NS(=O)(=O)c2cc(F)cc(C(F)(F)F)c2)ccc1-n1cnc(Cl)c1
- MIC [12]: 10 µg/mL (≈ 22.2 µM)
- MIC [1]: 16 µg/mL (≈ 35.6 µM)
- MIC [2]: 8 µg/mL (≈ 17.8 µM)
- MIC [3]: 10 µg/mL (≈ 22.2 µM)
- Ratio [4]: 1
- MIC [5]: 4 µg/mL (≈ 8.89 µM)
- MIC [6]: 8 µg/mL (≈ 17.8 µM)
- Ratio [7]: 1
- inhibition (INH) [8]: 95%
- MIC [9]: 0.625 µg/mL (≈ 1.39 µM)
- MIC [10]: 4 µg/mL (≈ 8.89 µM)
- MIC [11]: 8 µg/mL (≈ 17.8 µM)

SMILES: COc1cc(NS(=O)(=O)c2ccc(C(F)(F)F)cc2)ccc1-n1cnc(Cl)c1
- MIC [12]: 1.25 µg/mL (≈ 2.89 µM)
- MIC [1]: 16 µg/mL (≈ 37.1 µM)
- MIC [2]: 16 µg/mL (≈ 37.1 µM)
- MIC [3]: 10 µg/mL (≈ 23.2 µM)
- Ratio [4]: 1
- MIC [5]: 4 µg/mL (≈ 9.26 µM)
- MIC [6]: 8 µg/mL (≈ 18.5 µM)
- Ratio [7]: 1
- inhibition (INH) [8]: 95%
- MIC [9]: 0.625 µg/mL (≈ 1.45 µM)
- MIC [10]: 16 µg/mL (≈ 37.1 µM)
- MIC [11]: 8 µg/mL (≈ 18.5 µM)

SMILES: COc1cc(NS(=O)(=O)c2c(F)ccc(C(F)(F)F)c2Cl)ccc1-n1cnc(Cl)c1
- MIC [12]: 1.25 µg/mL (≈ 2.58 µM)
- MIC [1]: 16 µg/mL (≈ 33 µM)
- MIC [2]: 16 µg/mL (≈ 33 µM)
- MIC [3]: 10 µg/mL (≈ 20.7 µM)
- Ratio [4]: 1
- MIC [5]: 4 µg/mL (≈ 8.26 µM)
- MIC [6]: 8 µg/mL (≈ 16.5 µM)
- Ratio [7]: 1
- inhibition (INH) [8]: 90%
- MIC [9]: 0.625 µg/mL (≈ 1.29 µM)
- MIC [10]: 4 µg/mL (≈ 8.26 µM)
- MIC [11]: 8 µg/mL (≈ 16.5 µM)
